Test results published in the M2OR odorant receptor database.
Changes are numbered by the printed parent chain.

Columns and labels:
Conditions in all cases: stereoisomer not certain
OR5T3 (Homo sapiens) = target: T1, OR5T3 (Homo sapiens) (UniProt Q8NGG3)
T1 sequence (whole entry): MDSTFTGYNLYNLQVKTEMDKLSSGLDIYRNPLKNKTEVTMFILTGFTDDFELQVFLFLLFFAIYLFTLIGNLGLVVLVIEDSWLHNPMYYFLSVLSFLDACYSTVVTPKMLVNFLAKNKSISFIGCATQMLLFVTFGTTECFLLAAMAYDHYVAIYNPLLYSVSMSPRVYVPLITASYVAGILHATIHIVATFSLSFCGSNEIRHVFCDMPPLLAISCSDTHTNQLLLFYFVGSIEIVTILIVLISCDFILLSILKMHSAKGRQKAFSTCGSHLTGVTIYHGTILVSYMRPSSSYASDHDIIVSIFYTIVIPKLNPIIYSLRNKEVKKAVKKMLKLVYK
Method in brief: (§1)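 Transient luciferase assays in mammalian cell lines were common, though methods varied by source. The values come from published papers and their supplementary material, with extra details from the original authors when needed. Responsive refers to a measured signal the original authors judged statistically different from baseline, and non-responsive (inactive) to the remainder.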

OR5V1 (Homo sapiens) = target: T2, OR5V1 (Homo sapiens) (UniProt Q9UGF6)
T2 sequence (whole entry): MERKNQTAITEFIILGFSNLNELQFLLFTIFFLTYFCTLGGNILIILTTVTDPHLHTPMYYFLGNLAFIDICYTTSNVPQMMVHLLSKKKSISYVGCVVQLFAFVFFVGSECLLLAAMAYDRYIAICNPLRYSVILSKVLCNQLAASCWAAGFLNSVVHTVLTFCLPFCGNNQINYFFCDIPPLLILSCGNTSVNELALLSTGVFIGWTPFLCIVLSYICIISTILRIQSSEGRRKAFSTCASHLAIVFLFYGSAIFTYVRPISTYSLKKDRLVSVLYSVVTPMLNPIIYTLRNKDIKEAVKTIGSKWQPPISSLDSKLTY
Method in brief: as §1

OR5W2 (Homo sapiens) = target: T3, OR5W2 (Homo sapiens) (UniProt Q8NH69)
T3 sequence (whole entry): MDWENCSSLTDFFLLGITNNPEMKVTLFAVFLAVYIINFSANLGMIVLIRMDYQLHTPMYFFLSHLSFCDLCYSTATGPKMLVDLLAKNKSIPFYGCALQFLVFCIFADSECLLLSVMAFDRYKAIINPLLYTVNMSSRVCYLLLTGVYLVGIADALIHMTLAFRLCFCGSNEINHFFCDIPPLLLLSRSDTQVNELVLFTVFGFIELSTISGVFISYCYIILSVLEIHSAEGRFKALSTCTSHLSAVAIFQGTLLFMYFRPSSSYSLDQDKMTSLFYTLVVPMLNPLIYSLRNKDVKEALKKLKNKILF
Method in brief: as §1

OR6A2 (Homo sapiens) = target: T4, OR6A2 (Homo sapiens) (UniProt O95222)
T4 sequence (whole entry): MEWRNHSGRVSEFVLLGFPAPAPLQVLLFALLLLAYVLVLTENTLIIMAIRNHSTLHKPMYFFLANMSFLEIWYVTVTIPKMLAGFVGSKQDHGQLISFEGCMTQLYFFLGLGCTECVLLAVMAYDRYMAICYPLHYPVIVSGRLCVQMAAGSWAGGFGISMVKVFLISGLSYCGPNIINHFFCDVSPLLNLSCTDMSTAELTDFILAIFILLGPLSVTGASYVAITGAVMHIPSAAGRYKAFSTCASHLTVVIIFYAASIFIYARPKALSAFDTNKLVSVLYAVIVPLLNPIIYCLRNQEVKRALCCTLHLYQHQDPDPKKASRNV
Method in brief: as §1

OR6B1 (Homo sapiens) = target: T5, OR6B1 (Homo sapiens) (UniProt O95007)
T5 sequence (whole entry): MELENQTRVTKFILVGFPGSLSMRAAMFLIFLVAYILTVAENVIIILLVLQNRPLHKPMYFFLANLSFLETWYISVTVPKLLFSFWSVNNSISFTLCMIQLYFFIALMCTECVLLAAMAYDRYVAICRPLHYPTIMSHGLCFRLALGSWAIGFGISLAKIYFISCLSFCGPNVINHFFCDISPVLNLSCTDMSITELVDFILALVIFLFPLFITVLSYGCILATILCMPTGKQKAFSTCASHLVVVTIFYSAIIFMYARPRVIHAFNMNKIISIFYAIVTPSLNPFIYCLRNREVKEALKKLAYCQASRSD
Method in brief: as §1

OR6B2 (Homo sapiens) = target: T6, OR6B2 (Homo sapiens) (UniProt Q6IFH4)
T6 sequence (whole entry): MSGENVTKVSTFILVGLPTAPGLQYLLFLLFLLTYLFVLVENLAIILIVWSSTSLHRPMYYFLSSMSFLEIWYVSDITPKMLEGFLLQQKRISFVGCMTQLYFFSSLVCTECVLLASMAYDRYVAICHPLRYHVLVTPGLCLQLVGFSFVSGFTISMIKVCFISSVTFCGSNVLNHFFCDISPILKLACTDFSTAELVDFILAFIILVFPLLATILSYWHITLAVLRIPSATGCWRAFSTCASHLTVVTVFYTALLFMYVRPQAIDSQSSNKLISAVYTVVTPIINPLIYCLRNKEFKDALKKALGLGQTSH
Method in brief: as §1

OR6B3 (Homo sapiens) = target: T7, OR6B3 (Homo sapiens) (UniProt Q8NGW1)
T7 sequence (whole entry): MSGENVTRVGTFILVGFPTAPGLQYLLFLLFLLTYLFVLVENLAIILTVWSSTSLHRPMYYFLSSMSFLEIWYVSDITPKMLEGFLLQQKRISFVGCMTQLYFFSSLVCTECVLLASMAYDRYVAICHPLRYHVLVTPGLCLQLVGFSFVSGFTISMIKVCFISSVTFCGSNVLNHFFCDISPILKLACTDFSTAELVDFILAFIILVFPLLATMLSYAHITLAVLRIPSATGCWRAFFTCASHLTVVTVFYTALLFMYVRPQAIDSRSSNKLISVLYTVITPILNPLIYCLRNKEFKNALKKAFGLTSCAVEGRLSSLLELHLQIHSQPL
Method in brief: as §1

OR6C1 (Homo sapiens) = target: T8, OR6C1 (Homo sapiens) (UniProt Q96RD1)
T8 sequence (whole entry): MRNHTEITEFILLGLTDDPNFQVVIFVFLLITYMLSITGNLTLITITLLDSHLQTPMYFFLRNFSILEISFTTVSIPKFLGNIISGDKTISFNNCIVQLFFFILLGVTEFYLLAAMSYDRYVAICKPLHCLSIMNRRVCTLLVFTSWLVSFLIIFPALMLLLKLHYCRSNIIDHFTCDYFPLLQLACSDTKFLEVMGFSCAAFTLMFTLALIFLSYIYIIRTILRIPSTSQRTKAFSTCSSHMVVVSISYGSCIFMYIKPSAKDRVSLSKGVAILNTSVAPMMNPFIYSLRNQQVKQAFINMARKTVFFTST
Method in brief: as §1

OR6C2 (Homo sapiens) = target: T9, OR6C2 (Homo sapiens) (UniProt Q9NZP2)
T9 sequence (whole entry): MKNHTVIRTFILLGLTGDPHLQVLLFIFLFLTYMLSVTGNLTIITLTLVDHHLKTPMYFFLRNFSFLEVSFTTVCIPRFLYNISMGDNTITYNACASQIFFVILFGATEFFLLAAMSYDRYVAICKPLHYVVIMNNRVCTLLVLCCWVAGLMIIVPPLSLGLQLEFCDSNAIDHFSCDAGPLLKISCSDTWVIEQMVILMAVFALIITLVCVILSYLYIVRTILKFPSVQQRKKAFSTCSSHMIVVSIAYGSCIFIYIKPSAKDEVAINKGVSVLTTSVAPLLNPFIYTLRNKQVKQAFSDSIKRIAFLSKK
Method in brief: as §1

OR6C3 (Homo sapiens) = target: T10, OR6C3 (Homo sapiens) (UniProt Q9NZP0)
T10 sequence (whole entry): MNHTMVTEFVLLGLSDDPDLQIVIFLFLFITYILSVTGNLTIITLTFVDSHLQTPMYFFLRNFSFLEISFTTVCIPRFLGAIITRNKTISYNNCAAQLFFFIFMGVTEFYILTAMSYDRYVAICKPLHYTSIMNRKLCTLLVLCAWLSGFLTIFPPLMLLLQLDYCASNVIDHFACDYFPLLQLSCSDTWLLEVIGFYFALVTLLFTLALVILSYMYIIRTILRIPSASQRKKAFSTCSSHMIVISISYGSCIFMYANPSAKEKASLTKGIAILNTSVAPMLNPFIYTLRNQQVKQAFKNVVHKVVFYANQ
Method in brief: as §1

OR6C4 (Homo sapiens) = target: T11, OR6C4 (Homo sapiens) (UniProt Q8NGE1)
T11 sequence (whole entry): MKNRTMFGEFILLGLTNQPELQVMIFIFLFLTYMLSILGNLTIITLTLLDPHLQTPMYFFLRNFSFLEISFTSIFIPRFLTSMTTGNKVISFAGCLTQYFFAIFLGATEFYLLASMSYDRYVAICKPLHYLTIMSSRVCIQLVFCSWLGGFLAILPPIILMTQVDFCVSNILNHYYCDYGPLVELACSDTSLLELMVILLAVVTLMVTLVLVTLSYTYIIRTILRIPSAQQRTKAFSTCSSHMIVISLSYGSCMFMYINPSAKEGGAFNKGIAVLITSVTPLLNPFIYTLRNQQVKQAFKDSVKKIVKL
Method in brief: as §1

OR6C6 (Homo sapiens) = target: T12, OR6C6 (Homo sapiens) (UniProt A6NF89)
T12 sequence (whole entry): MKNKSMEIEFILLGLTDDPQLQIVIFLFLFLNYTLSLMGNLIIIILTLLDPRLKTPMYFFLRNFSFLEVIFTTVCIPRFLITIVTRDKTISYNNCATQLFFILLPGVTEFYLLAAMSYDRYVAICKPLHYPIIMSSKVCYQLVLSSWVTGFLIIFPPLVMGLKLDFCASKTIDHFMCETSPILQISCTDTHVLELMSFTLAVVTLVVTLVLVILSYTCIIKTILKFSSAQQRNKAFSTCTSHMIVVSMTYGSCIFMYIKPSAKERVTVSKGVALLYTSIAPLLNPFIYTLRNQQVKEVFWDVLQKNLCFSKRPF
Method in brief: as §1

OR5T2 S4G = tested on: T13, OR5T2 S4G
T13 sequence (whole entry): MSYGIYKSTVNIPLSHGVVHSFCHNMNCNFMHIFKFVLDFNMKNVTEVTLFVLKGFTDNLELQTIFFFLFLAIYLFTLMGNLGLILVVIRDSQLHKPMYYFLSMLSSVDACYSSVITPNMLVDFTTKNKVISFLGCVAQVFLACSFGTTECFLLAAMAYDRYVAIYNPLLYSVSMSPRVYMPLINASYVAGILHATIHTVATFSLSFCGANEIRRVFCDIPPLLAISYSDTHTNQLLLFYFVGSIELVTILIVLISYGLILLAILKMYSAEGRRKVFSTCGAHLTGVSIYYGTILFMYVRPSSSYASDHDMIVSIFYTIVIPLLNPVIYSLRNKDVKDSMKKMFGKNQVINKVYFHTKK
Method in brief: as §1

OR5W2 R189C = tested on: T14, OR5W2 R189C
T14 sequence (whole entry): T3 sequence (whole entry) with R189C
Method in brief: as §1

OR6A2 I50V = tested on: T15, OR6A2 I50V
T15 sequence (whole entry): T4 sequence (whole entry) with I50V
Method in brief: as §1

OR6B2 R122C C179R = tested on: T16, OR6B2 R122C C179R
T16 sequence (whole entry): T6 sequence (whole entry) with R122C, C179R
Method in brief: as §1

OR6B3 T48I R131C = tested on: T17, OR6B3 T48I R131C
T17 sequence (whole entry): T7 sequence (whole entry) with T48I, R131C
Method in brief: as §1

OR6C1 C130Y H165D V246I = tested on: T18, OR6C1 C130Y H165D V246I
T18 sequence (whole entry): T8 sequence (whole entry) with C130Y, H165D, V246I
Method in brief: as §1

OR6C4 = tested on: T19, OR6C4
T19 sequence (whole entry): T11 sequence (whole entry) with I37V
Method in brief: as §1

OR6C6 M6I = tested on: T20, OR6C6 M6I
T20 sequence (whole entry): T12 sequence (whole entry) with M6I
Method in brief: as §1

Measured: odorant receptor agonist call;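 further: active if original authors judged signal statistically different from baseline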

CC1CCCCCCCCCCCCC(=O)C1 (stereo unspecified)
not listed: OR5T2 S4G | OR5W2 R189C | OR6A2 I50V | OR6B2 R122C C179R | OR6B3 T48I R131C | OR6C1 C130Y H165D V246I | OR6C4 | OR6C6 M6I
inactive: all other assays above

CCCCCCC=CCCC=O
inactive: all assays above

CCCCCC(S)C(C)CO (stereo unspecified)
not listed: OR5T2 S4G | OR5W2 R189C | OR6A2 I50V | OR6B2 R122C C179R | OR6B3 T48I R131C | OR6C1 C130Y H165D V246I | OR6C4 | OR6C6 M6I
inactive: all other assays above

CC(CO)CS (stereo unspecified)
not listed: OR5T2 S4G | OR5W2 R189C | OR6A2 I50V | OR6B2 R122C C179R | OR6B3 T48I R131C | OR6C1 C130Y H165D V246I | OR6C4 | OR6C6 M6I
inactive: all other assays above

CC1=C(O)C(=O)C(C)O1 (stereo unspecified)
inactive: all assays above

Cc1cnc(C)c(C)n1
inactive: all assays above

CCC1OC(C)=C(O)C1=O (stereo unspecified)
inactive: all assays above
